From PubChem BioAssay
S100A4 MyoIIA – blocks human S100A4 binding to myosin IIA peptide; S100A4/TAMRA-MyoIIA peptide fluorescence polarization; hit rate 0.14% among 360,000; inhibition, % at 10.7 µM; P26447;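 active means mean inhibition of at least 70% across replicates, with every replicate also reaching that level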
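assay system = human S100A4 monomer with TAMRA-labelled myosin IIA peptide | also added = labelled myosin peptide probe, 5 nM | incubation = 5 min between mix addition and reading | control set = DMSO and TFP controls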
Ecoli rRNA inh – selective bacterial rRNA inhibition in E. coli; E. coli WT GFP vs humanized-ribosome RFP mutants, fluorescence, 24 h; hits give low values; DMSO median 0, no signal -100; AID 720706; GFP signal change (wild-type ribosome), % (concentration not given with the values); hit rate 1.6% among 350,000;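 active means significant combined selectivity score with lowered wild-type GFP, culture density cut under 30%, mutant RFP and density less affected; inactive means any of these conditions unmet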
ARNT-TACC3 inh – ARNT/TACC3 interaction disruption. hit rate 0.66% among 390,000. AlphaScreen His-ARNT PAS-B/GST-TACC3 binding, luminescence; TACC3 fragment carries E629A point mutation. Q9Y6A5. inhibition, % at 9.99 µM;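 active means mean inhibition of replicates at least 50% and at least half of replicates each reaching 50%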;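 further: 0% = complete ARNT plus TACC3 wells and 100% = ARNT alone without TACC3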
ERAP1 inh – ERAP1 (human) enzyme inhibition. recombinant ERAP1, Leu-AMC fluorescence, 60 min. inhibition, % at 10.7 µM. hit rate 0.15% among 340,000. AID 652197;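 active means mean replicate inhibition of at least 30%, or all replicates individually reaching that 30% level; inactive means mean below 30% and not every replicate reaching it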;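 further: 0% = neutral control wells and 100% = L-leucinethiol positive control wells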
PGC1a acetyl inh – modulators of PGC1a acetylation | U2OS PGC1a acetylation, AlphaScreen anti-acetyl-lysine; with virally co-expressed GCN5 acetyltransferase | inhibition, % at 15.6 µM | hit rate 0.17% among 350,000;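 active means every replicate shows inhibition of at least 40%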;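 further: 0% = neutral control wells and 100% = positive control wells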
CASP6 VEID inh – blocks human caspase-6 cleavage activity | P55212 | purified caspase-6, Z-VEID-R110 cleavage fluorescence | inhibition, % at 12.5 µM | hit rate 0.53% among 350,000;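 active means mean inhibition across replicates at least about 35%, with every replicate also reaching that limit, limit read from the data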;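 further: 0% = median of neutral control wells and 100% = no fluorescence left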
An asterisk follows results filed as active; . = no result given. Only some compounds are listed: those with a hit (about 2.4% of all), similar ones and a draw of the others.

SMILES | S100A4 MyoIIA | Ecoli rRNA inh | ARNT-TACC3 inh | ERAP1 inh | PGC1a acetyl inh | CASP6 VEID inh
CN1C(=O)c2cc(NC(=O)c3cccc(F)c3)ccc2OC[C@H]2O[C@H](CC(=O)Nc3ccccc3)CC[C@@H]21 | -7.0 | 0.9 | 4.1 | -1.6 | -5.0 | -3.7
Oc1ccc(Cc2ccccc2)c2cccnc12 | -7.0 | -57.8 | . | -1.0 | 30.1 | -2.8
Cc1ccc(NC(=S)Nc2cc(-c3ccccc3)[nH]n2)cc1Cl | 0.8 | -19.6* | -5.5 | -1.1 | . | 1.3
COc1cccc(S(=O)(=O)N[C@H]2C=C[C@@H](CC(=O)NC3CCC3)O[C@H]2CO)c1 | 5.9 | 0.5 | -5.6 | -0.4 | 20.4 | 0.5
O=C(C[C@@H]1CC[C@@H]2[C@H](COC[C@@H](O)CN2C(=O)c2ccc3c(c2)OCO3)O1)NCCN1CCCC1 | 72.7* | 3.4 | . | 0.1 | 1.8 | -1.4
COC(=O)c1ccc(COc2ccc(Cl)cc2)o1 | -0.5 | -7.2 | -9.9 | -3.7 | -4.0 | 1.6
C[C@H](CO)N1C[C@H](C)[C@@H](CN(C)S(C)(=O)=O)Oc2c(NC(=O)CCC(F)(F)F)cccc2C1=O | . | 0.8 | . | . | . | .
CC(C)C(=O)C1=Cc2cccc([N+](=O)[O-])c2OC1N1CCOCC1 (stereo not drawn) | 0.8 | . | 2.9 | 0.8 | . | 37.1*
N#C/C(=C\c1ccc(OCc2ccc(Cl)cc2)cc1)C(=O)Nc1cccc(C(=O)O)c1 | -1.4 | -26.5* | -6.8 | -4.8 | 0.8 | 8.4
COc1ccc(-c2cn(CC[C@@H]3CC[C@H](NC(=O)Cc4ccccn4)[C@H](CO)O3)nn2)cc1 | -2.3 | -0.4 | 0.1 | -0.3 | 0.1 | 1.1
Cc1cccc(-c2ccc([C@@H]3[C@@H](CO)N4C(=O)CN(C(=O)Cc5ccccn5)C[C@@H]34)cc2)c1 | -11.6 | 1.5 | . | 5.3 | -1.4 | 0.2
Cc1ccc2nc(SCC(=O)Nc3nonc3N)[nH]c2c1 | -0.9 | 6.8 | 1.5 | -1.1 | -9.3 | 2.9
CSc1ccccc1NC(=O)CSc1n[nH]c(C)c1[N+](=O)[O-] | -5.0 | -30.1* | -0.6 | . | 8.4 | -0.6
CN(c1ncnc(N)c1[N+](=O)[O-])C1CCCCC1 | -0.5 | 3.2 | 0.6 | -0.4 | . | -1.8
COc1nc(C)ccc1-c1noc(-c2cccnc2)n1 | 6.1 | -0.8 | -7.4 | 1.6 | . | 1.4
C[C@@H]1CN([C@@H](C)CO)C(=O)c2c(c3ccccc3n2C)-c2ccccc2CO[C@H]1CN(C)Cc1ccncc1 | 3.2 | 1.4 | -0.8 | 1.3 | 1.9 | 0.8
O=C(O)c1ccc(NS(=O)(=O)c2ccc3c(c2)C2C=CCC2C(c2ccccc2F)N3)cc1 (stereo not drawn) | -2.8 | 10.6 | 11.0 | 6.3 | 6.3 | 46.5*
O=C(C[n+]1cc(-c2ccc(F)cc2)n2c1CCC2)Nc1nc(-c2ccccc2)cs1 | . | . | 10.1 | . | . | .
CC(=O)N1[C@@H](CO)[C@H](c2ccc(-c3cccc(F)c3)cc2)[C@@H]1CNC(=O)C1CC1 | . | -4.2 | -6.5 | . | -0.7 | .
O=C(c1ccccn1)N1CC(=O)N2[C@@H](CO)[C@H](c3ccc(-c4cccc(F)c4)cc3)[C@@H]2C1 | 1.7 | -1.6 | . | -3.6 | 4.4 | 2.3
Cc1cccc(NC(=O)C2CCN(S(=O)(=O)c3ccc4c(c3)NC(=O)CO4)CC2)c1C | -3.9 | -3.3 | -20.2 | 1.7 | 3.5 | 0.7
O=C(O)C1=C2C(=O)Nc3cccc(c32)C2(C1)C(=O)Nc1ccccc12 (stereo not drawn) | -8.6 | -7.0 | . | -1.5 | 5.2 | 60.1*
Cc1nn(-c2cc(C(F)(F)F)ccc2Cl)c2nc(C(Cl)(Cl)Cl)[nH]c(=O)c12 | -6.7 | -15.2* | 2.0 | . | 3.1 | 4.4
O=C1c2cc(O)cc(O)c2C(=O)c2c1cc(O)c([C@@H](CO)CCO)c2O | -8.5 | -48.0 | 46.1* | 1.4 | -2.3 | 17.3
O=C(O)c1cccc(NC(=S)N/N=C/c2cccc(O)c2)c1 | 1.0 | 8.0 | . | -11.1 | . | 0.4
CCC(C(=O)O)N1C(=O)/C(=C/c2cccn2C)SC1=S (stereo not drawn) | . | . | -1.0 | . | . | .
O=C1C=C(O)c2[nH]c(=O)ccc2C1=O | 8.4 | 14.2 | 36.1* | 3.6 | . | 84.2*
COc1ccc(C(=O)NC(=S)Nc2ccc(CN3CCCCC3)cc2)cc1Cl | -2.2 | -20.3* | 10.9 | -5.7 | . | -10.4
CCOC(=O)c1c(-n2c(C)cc(C=O)c2C)sc2c1CCCC2 | 6.9 | -54.8 | 2.7 | 2.9 | . | 0.1
